Results taken from ChEMBL document CHEMBL1133548, “Semisynthesis of antitumoral acetogenins: SAR of functionalized alkyl-chain bis-tetrahydrofuranic acetogenins, specific inhibitors of mitochondrial complex I” (J Med Chem, 2000).

What was measured:
[1] = Ratio of IC50 of DB to that of NADH oxidase
In short: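 Ratio of two IC50 values measured on NADH-activated beef heart submitochondrial particles (0.28 nM complex I, 22 °C, pH 7.4 phosphate/EDTA). The numerator IC50 comes from NADH:decylubiquinone oxidoreductase (75 µM NADH, 30 µM DB, plus antimycin and cyanide). The denominator IC50 comes from aerobic NADH oxidase (75 µM NADH, no added quinone). Both activities were read at 340 nm.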

[2] = Inhibition of NADH decylubiquinone (DB) oxidoreductase activity.; parameters: species or system Bos taurus
In short: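 Beef heart submitochondrial particles from sonicated frozen-thawed mitochondria, NADH-activated (300 µM) at 0.5 mg·mL⁻¹. Assay at 22 °C in 50 mM K phosphate pH 7.4, 1 mM EDTA, 0.28 nM complex I, with 75 µM NADH, 30 µM decylubiquinone, 2 µM antimycin and 2 mM KCN. Inhibitor titrated as ethanolic additions (5 min on ice each). NADH loss read at 340 nm; IC50 taken at 50% inhibition.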

[3] = target: Mitochondrial complex I; NADH oxidoreductase (Bos taurus) (UniProt P25708+P52505); experiment: Relative potency of inhibition of NADH oxidase (IC50); 4-dehydroxy-4-hydroxylimonorolliniastatin-1 as standard; assay type: protein-complex assay
In short: (§1)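 Derived value: the compound's NADH oxidase IC50 expressed relative to that of the reference acetogenin. The oxidase assay used NADH-activated beef heart submitochondrial particles (0.28 nM complex I) oxidising 75 µM NADH aerobically without added quinone, at 22 °C and pH 7.4. Inhibitor was added stepwise with 5 min incubations on ice, and NADH decrease was followed at 340 nm.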

[4] = target: Mitochondrial complex I; NADH oxidoreductase (Bos taurus, UniProt P25708+P52505); experiment: Inhibition of NADH oxidase activity.; assay type: protein-complex assay
In short: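 Beef-heart submitochondrial particles (sonicated frozen-thawed mitochondria), preactivated with 300 µM NADH, assayed at 22 °C in 50 mM potassium phosphate pH 7.4, 1 mM EDTA (0.28 nM complex I). Aerobic oxidation of 75 µM NADH with no added quinone, followed at 340 nm. Ethanolic compound added cumulatively, 5 min on ice per step, ethanol ≤2%. IC50 is the final concentration giving 50% inhibition.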

[5] = Percent of relative potency by NADH oxidase assay; in short: as §1

Chain of Mitochondrial complex I; NADH oxidoreductase (P25708 21-464 limits assumed, other chains not shown): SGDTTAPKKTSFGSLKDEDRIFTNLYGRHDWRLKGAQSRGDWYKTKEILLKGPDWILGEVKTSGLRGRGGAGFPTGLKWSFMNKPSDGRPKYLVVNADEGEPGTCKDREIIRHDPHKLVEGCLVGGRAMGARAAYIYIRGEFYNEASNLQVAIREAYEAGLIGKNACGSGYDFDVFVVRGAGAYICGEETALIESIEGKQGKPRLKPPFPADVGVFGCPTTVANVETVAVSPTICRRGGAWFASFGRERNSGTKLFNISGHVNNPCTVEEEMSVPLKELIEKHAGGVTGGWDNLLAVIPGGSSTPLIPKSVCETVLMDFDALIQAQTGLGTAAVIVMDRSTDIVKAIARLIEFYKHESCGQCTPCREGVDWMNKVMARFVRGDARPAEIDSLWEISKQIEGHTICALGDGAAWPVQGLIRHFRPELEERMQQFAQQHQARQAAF

For `CCCCCC/C(CCC[C@H](O)[C@H]1CC[C@H]([C@H]2CC[C@H]([C@H](O)CCCCCCCCCCCCC3=C[C@H](C)OC3=O)O2)O1)=N\O`, which Ratio [1] is on record?
The Ratio was 1.2.

What about the IC50 [2] of the same molecule?
The IC50 was 0.9 nM.

What about the Relative potency [3] of the same molecule?
The Relative potency was 3.

What about the IC50 [4] of the same molecule?
The IC50 was 0.74 nM.

And the Relative potency [5]?
Its Relative potency is 33.8.

For `CCCCCCCCCC/C(=N\O)[C@H]1CC[C@@H]([C@@H]2CC[C@H]([C@H](O)CCCCCCCCCC/C(CC3=C[C@H](C)OC3=O)=N\O)O2)O1`, which Ratio [1] is on record?
Its Ratio is 1.1.

What about the IC50 [2] of the same molecule?
Its IC50 is 0.39 nM.

And the Relative potency [3]?
Its Relative potency is 1.4.

What about the IC50 [4] of the same molecule?
The IC50 was 0.34 nM.

What about the Relative potency [5] of the same molecule?
Its Relative potency is 73.5.

Which Ratio [1] does the source give for `CCCCCCCCCC[C@H](OS(C)(=O)=O)[C@H]1CC[C@@H]([C@@H]2CC[C@H]([C@@H](CCCCCCCCCC[C@H](CC3=C[C@H](C)OC3=O)OS(C)(=O)=O)OS(C)(=O)=O)O2)O1` here?
The Ratio was 260.

And the IC50 [2]?
Its IC50 is 438 nM.

What about the IC50 [4] of the same molecule?
Its IC50 is 1.68 nM.

And the Relative potency [5]?
The Relative potency was 6.7.

With `CCCCCCCCCC[C@H](O)[C@H]1CC[C@@H]([C@@H]2CC[C@H]([C@H](O)CCCCCCCCCCC(=O)CC3=C[C@H](C)OC3=O)O2)O1` as the molecule, how does the Ratio [1] read?
Its Ratio is 1.1.

What about the IC50 [2] of the same molecule?
Its IC50 is 0.45 nM.

What about the Relative potency [3] of the same molecule?
Its Relative potency is 1.7.

And the IC50 [4]?
Its IC50 is 0.42 nM.

And the Relative potency [5]?
Its Relative potency is 59.5.

What does the source list for `CCCCCC[C@@H](CCC[C@H](OS(C)(=O)=O)[C@H]1CC[C@H]([C@H]2CC[C@H]([C@@H](CCCCCCCCCCCCC3=C[C@H](C)OC3=O)OS(C)(=O)=O)O2)O1)OS(C)(=O)=O`?
Ratio [1]: 144; IC50 [2]: 2040 nM; Relative potency [3]: 56; IC50 [4]: 14.1 nM

Which Ratio [1] does the source give for `CCCCCC[C@H](CCC[C@@H](N=[N+]=[N-])[C@H]1CC[C@H]([C@H]2CC[C@H]([C@H](CCCCCCCCCCCCC3=C[C@H](C)OC3=O)N=[N+]=[N-])O2)O1)N=[N+]=[N-]` here?
Its Ratio is 17.

What about the IC50 [2] of the same molecule?
Its IC50 is 315 nM.

What about the Relative potency [3] of the same molecule?
The Relative potency was 72.

And the IC50 [4]?
Its IC50 is 18 nM.

With `CCCCCCCCCC[C@H](O)[C@H]1CC[C@H]([C@H]2CC[C@H]([C@H](O)CCCCC(=O)CCCCCCCC3=C[C@H](C)OC3=O)O2)O1` [GUANACONE] as the molecule, how does the Ratio [1] read?
Its Ratio is 1.4.

And the IC50 [2]?
Its IC50 is 2.1 nM.

And the Relative potency [3]?
Its Relative potency is 6.1.

And the IC50 [4]?
Its IC50 is 1.52 nM.

Which results are given for `CCCCCCCCCC[C@H](O)[C@H]1CC[C@@H]([C@@H]2CC[C@H]([C@H](O)CCCCCCCC[C@@H](O)CC3=C[C@H](C)OC3=O)O2)O1`?
Ratio [1]: 2.5; IC50 [2]: 0.83 nM; Relative potency [3]: 1.3; IC50 [4]: 0.33 nM; Relative potency [5]: 75.8

Which results are given for `CCCCCC[C@@H](CCC[C@H](OC(C)=O)[C@H]1CC[C@H]([C@H]2CC[C@H]([C@@H](CCCCCCCCCCCCC3=C[C@H](C)OC3=O)OC(C)=O)O2)O1)OC(C)=O`?
Ratio [1]: 587; IC50 [2]: 2940 nM; Relative potency [3]: 20; IC50 [4]: 5 nM

With `CCCCCCCCCC[C@H](OC(C)=O)[C@H]1CC[C@@H]([C@@H]2CC[C@H]([C@@H](CCCCCCCCCC[C@H](CC3=C[C@H](C)OC3=O)OC(C)=O)OC(C)=O)O2)O1` as the molecule, how does the Ratio [1] read?
Its Ratio is 1300.

What about the IC50 [2] of the same molecule?
Its IC50 is 1890 nM.

And the Relative potency [3]?
Its Relative potency is 5.8.

What about the IC50 [4] of the same molecule?
Its IC50 is 1.46 nM.

With `CCCCC[C@H](O)CCCC[C@H](O)[C@H]1CC[C@H]([C@H]2CC[C@H]([C@H](O)CCCCCCCCCCCCC3=C[C@H](C)OC3=O)O2)O1` [MOTRILIN] as the molecule, how does the Ratio [1] read?
Its Ratio is 2.

What about the IC50 [2] of the same molecule?
The IC50 was 0.81 nM.

And the Relative potency [3]?
The Relative potency was 1.6.

What about the IC50 [4] of the same molecule?
Its IC50 is 0.41 nM.

What about the Relative potency [5] of the same molecule?
Its Relative potency is 61.

With `CCCCCCCCCCC(=O)[C@H]1CC[C@H]([C@H]2CC[C@H](C(=O)CCCCC(=O)CCCCCCCC3=C[C@H](C)OC3=O)O2)O1` as the molecule, how does the Ratio [1] read?
Its Ratio is 1.5.

And the IC50 [2]?
The IC50 was 2.5 nM.

What about the Relative potency [3] of the same molecule?
Its Relative potency is 6.6.

What about the IC50 [4] of the same molecule?
The IC50 was 1.65 nM.

What does the source list for `CCCCCC[C@H](O)CCC[C@H](O)[C@H]1CC[C@H]([C@H]2CC[C@H]([C@H](O)CCCCCCCCCCCCC3=C[C@H](C)OC3=O)O2)O1` [SQUAMOCIN]?
Ratio [1]: 1.3; IC50 [2]: 0.77 nM; Relative potency [3]: 2.4; IC50 [4]: 0.59 nM; Relative potency [5]: 42.3

For `CCCCCCCCCC[C@H](O)[C@H]1CC[C@H]([C@H]2CC[C@H]([C@H](O)CCCCCCCCCCCCC3=C[C@H](C)OC3=O)O2)O1` [BULLANIN], which Ratio [1] is on record?
The Ratio was 1.4.

What about the IC50 [2] of the same molecule?
Its IC50 is 0.44 nM.

What about the Relative potency [3] of the same molecule?
The Relative potency was 1.3.

What about the IC50 [4] of the same molecule?
The IC50 was 0.32 nM.

And the Relative potency [5]?
Its Relative potency is 78.1.

With `CCCCCCCCCC[C@H](O)[C@H]1CC[C@H]([C@H]2CC[C@H]([C@H](O)CCCCC(O)CCCCCCCC3=C[C@H](C)OC3=O)O2)O1` (stereo partly specified) as the molecule, how does the Ratio [1] read?
The Ratio was 2.

And the IC50 [2]?
The IC50 was 1.9 nM.

And the Relative potency [3]?
Its Relative potency is 3.8.

And the IC50 [4]?
The IC50 was 0.95 nM.

What about the Relative potency [5] of the same molecule?
The Relative potency was 26.3.

For `CCCCCCCCCC[C@H](O)[C@H]1CC[C@@H]([C@@H]2CC[C@H]([C@H](O)CCCCCCCCCC/C(CC3=C[C@H](C)OC3=O)=N\O)O2)O1`, which Ratio [1] is on record?
Its Ratio is 1.1.

And the IC50 [2]?
The IC50 was 0.29 nM.

And the Relative potency [3]?
The Relative potency was 1.

What about the IC50 [4] of the same molecule?
The IC50 was 0.25 nM.

And the Relative potency [5]?
The Relative potency was 100.

For `CCCCCC(CCCC[C@H](OS(C)(=O)=O)[C@H]1CC[C@H]([C@H]2CC[C@H]([C@@H](CCCCCCCCCCCCC3=C[C@H](C)OC3=O)OS(C)(=O)=O)O2)O1)OS(C)(=O)=O` (stereo partly specified), which Ratio [1] is on record?
Its Ratio is 22.

What about the IC50 [2] of the same molecule?
The IC50 was 64 nM.

And the Relative potency [3]?
The Relative potency was 12.

What about the IC50 [4] of the same molecule?
The IC50 was 2.9 nM.

Which Ratio [1] does the source give for `CCCCCCCCCC[C@H](O)[C@H]1CC[C@H]([C@H]2CC[C@H]([C@H](O)CCCC/C(CCCCCCCC3=C[C@H](C)OC3=O)=N\O)O2)O1` here?
Its Ratio is 2.

What about the IC50 [2] of the same molecule?
The IC50 was 0.67 nM.

What about the Relative potency [3] of the same molecule?
Its Relative potency is 1.4.

And the IC50 [4]?
Its IC50 is 0.34 nM.

And the Relative potency [5]?
Its Relative potency is 73.5.

For `CCCCCCC(=O)CCC[C@H](O)[C@H]1CC[C@H]([C@H]2CC[C@H]([C@H](O)CCCCCCCCCCCCC3=C[C@H](C)OC3=O)O2)O1`, which Ratio [1] is on record?
Its Ratio is 1.9.

What about the IC50 [2] of the same molecule?
The IC50 was 1.3 nM.

What about the Relative potency [3] of the same molecule?
Its Relative potency is 2.6.

What about the IC50 [4] of the same molecule?
Its IC50 is 0.65 nM.

And the Relative potency [5]?
The Relative potency was 38.5.

With `CCCCCCCCCC[C@H](O)[C@H]1CC[C@@H]([C@@H]2CC[C@H]([C@H](O)CCCCCCCCCC[C@@H](O)CC3=C[C@H](C)OC3=O)O2)O1` [rolliniastatin-1] as the molecule, how does the Ratio [1] read?
The Ratio was 1.2.

And the IC50 [2]?
Its IC50 is 0.74 nM.

What about the Relative potency [3] of the same molecule?
Its Relative potency is 2.4.

What about the IC50 [4] of the same molecule?
The IC50 was 0.6 nM.

What about the Relative potency [5] of the same molecule?
Its Relative potency is 41.7.

With `CCCCCCCCCCC(=O)[C@H]1CC[C@@H]([C@@H]2CC[C@H]([C@H](O)CCCCCCCCCCC(=O)CC3=C[C@H](C)OC3=O)O2)O1` as the molecule, how does the Ratio [1] read?
Its Ratio is 1.8.

And the IC50 [2]?
Its IC50 is 0.6 nM.

And the Relative potency [3]?
Its Relative potency is 1.4.

What about the IC50 [4] of the same molecule?
The IC50 was 0.34 nM.

And the Relative potency [5]?
Its Relative potency is 73.5.

Which results are given for `CCCCCC(CCCC[C@H](OC(C)=O)[C@H]1CC[C@H]([C@H]2CC[C@H]([C@@H](CCCCCCCCCCCCC3=C[C@H](C)OC3=O)OC(C)=O)O2)O1)OC(C)=O` (stereo partly specified)?
Ratio [1]: 118; IC50 [2]: 248 nM; Relative potency [3]: 8.4; IC50 [4]: 2.1 nM

What does the source list for `CCCCCCCCCC[C@@H](O)[C@@H]1CC[C@@H]([C@@H]2CC[C@@H]([C@H](O)CCCCCCCCCC(O)CC3=CC(C)OC3=O)O2)O1` (stereo partly specified) [BULLATACIN]?
Ratio [1]: 1.2; IC50 [2]: 0.61 nM; Relative potency [3]: 2; IC50 [4]: 0.51 nM; Relative potency [5]: 49
